Results reported in ChEMBL document CHEMBL3808334, “Synthesis and in vitro evaluation of novel triazine analogues as anticancer agents and their interaction studies with bovine serum albumin” (Eur J Med Chem, 2016).

Columns and labels:
Assay type in all cases: functional
ACHN [1] = assay: Growth inhibition of human ACHN cells assessed as cell growth at 10^-7 M incubated for 48 hrs by sulforhodamine B assay; settings: read-out: Activity
Summary of the method: (§1)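 Five-dose assay: five concentrations from 10-fold or ½-log serial dilutions. Cells are plated at 5,000–40,000 per well according to doubling time, grown 24 h, then exposed 48 h at 37 °C, 5% CO₂. Fixed with cold 50% TCA (final addition) for 60 min at 4 °C and stained with 0.4% SRB in 1% acetic acid. Bound dye is solubilized in 10 mM Tris base and read at 515 nm. GI₅₀ is where [(Ti−Tz)/(C−Tz)]×100 = 50, with a time-zero plate as Tz.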

Malme-3M = assay: Growth inhibition of human MALME-3M cells assessed as cell growth at 10^-8 M incubated for 48 hrs by sulforhodamine B assay; settings: read-out: Activity
[2] = Growth inhibition of human UACC62 cells assessed as cell growth at 10^-4 M incubated for 48 hrs by sulforhodamine B assay; settings: UACC-62, 48 h, read-out: Activity
SK-MEL-2 = assay: Growth inhibition of human SK-MEL-2 cells assessed as cell growth at 10^-6 M incubated for 48 hrs by sulforhodamine B assay; settings: SK-MEL-2, 48 h, read-out: Activity
MCF7 [3] = assay: Growth inhibition of human MCF7 cells incubated for 48 hrs by sulforhodamine B assay; settings: MCF7, 48 h
Summary of the method: (§2)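 Cells were plated at 5,000–40,000 per well according to doubling time and preincubated 24 h at 37 °C in 5% CO2; time-zero plates were then TCA-fixed. Five concentrations (10-fold or ½-log dilutions, DMSO stock) were incubated 48 h. Cells were TCA-fixed, stained with 0.4% SRB and read at 515 nm. GI50 was taken where [(Ti−Tz)/(C−Tz)]×100 = 50.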

SK-MEL-28 = assay: Growth inhibition of human SK-MEL-28 cells incubated for 48 hrs by sulforhodamine B assay; settings: SK-MEL-28, 48 h; summary of the method: as §2
MCF7 [4] = assay: Growth inhibition of human MCF7 cells assessed as cell growth at 10^-7 M incubated for 48 hrs by sulforhodamine B assay; settings: MCF7, 48 h, read-out: Activity
[5] = Growth inhibition of human SNB75 cells assessed as cell growth at 10^-8 M incubated for 48 hrs by sulforhodamine B assay; settings: SNB-75, 48 h, read-out: Activity
EKVX = assay: Growth inhibition of human EKVX cells assessed as cell growth at 10^-5 M incubated for 48 hrs by sulforhodamine B assay; settings: read-out: Activity
Summary of the method: (§3)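 Cells seeded at 5,000–40,000/well according to doubling time and preincubated 24 h at 37 °C, 5% CO2. Time-zero plates were TCA-fixed. DMSO concentrate was diluted in medium with 50 µg/ml gentamicin to give five concentrations (10-fold or ½ log steps), then exposed 48 h. Cells were TCA-fixed, stained with 0.4% SRB and read at 515 nm. Percent growth was taken against time-zero and control; GI50, TGI and LC50 derived.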

NCI-H460 = assay: Growth inhibition of human NCI-H460 cells assessed as cell growth at 10^-4 M incubated for 48 hrs by sulforhodamine B assay; settings: NCI-H460, 48 h, read-out: Activity
ACHN [6] = assay: Growth inhibition of human ACHN cells incubated for 48 hrs by sulforhodamine B assay; summary of the method: as §1
[7] = Growth inhibition of human HL-60(TB) cells assessed as cell growth at 10^-6 M incubated for 48 hrs by sulforhodamine B assay; settings: HL-60, 48 h, read-out: Activity
Summary of the method: (§4)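 Cells plated at 5,000–40,000/well according to doubling time and preincubated 24 h at 37 °C, 5% CO₂, with time-zero plates TCA-fixed. Drugs were kept as DMSO concentrates at 400× the top concentration and diluted in medium with 50 µg/ml gentamicin. Five 10-fold or ½-log dilutions were run for 48 h, followed by SRB staining and A515. Percent growth = (Ti−Tz)/(C−Tz)×100, or (Ti−Tz)/Tz×100 when Ti<Tz.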

MCF7 [8] = assay: Growth inhibition of human MCF7 cells assessed as cell growth at 10 uM incubated for 48 hrs by sulforhodamine B assay; settings: MCF7, 48 h, read-out: Activity
NCI-H522 = assay: Growth inhibition of human NCI-H522 cells assessed as cell growth at 10 uM incubated for 48 hrs by sulforhodamine B assay; settings: NCI-H522, 48 h, read-out: Activity
786-0 = assay: Growth inhibition of human 786-0 cells assessed as cell growth at 10 uM incubated for 48 hrs by sulforhodamine B assay; settings: 786-0, 48 h, read-out: Activity
Summary of the method: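 One-dose screen at 10 µM final. Cells are plated at 5,000–40,000 per well according to doubling time and preincubated 24 h at 37 °C, 5% CO₂. Compound (DMSO stock diluted in medium with 50 µg/ml gentamicin) is then added for 48 h. Growth percent is read by sulforhodamine B staining, absorbance at 515 nm.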

[9] = Growth inhibition of human HCT15 cells assessed as cell growth at 10^-4 M incubated for 48 hrs by sulforhodamine B assay; settings: HCT-15, 48 h, read-out: Activity; summary of the method: as §3
[10] = Growth inhibition of human HCT15 cells incubated for 48 hrs by sulforhodamine B assay; settings: HCT-15, 48 h; summary of the method: as §3
A498 = assay: Growth inhibition of human A498 cells assessed as cell growth at 10^-8 M incubated for 48 hrs by sulforhodamine B assay; settings: A498, 48 h, read-out: Activity; summary of the method: as §1
K562 = assay: Growth inhibition of human K562 cells assessed as cell growth at 10^-6 M incubated for 48 hrs by sulforhodamine B assay; settings: K562, 48 h, read-out: Activity
[11] = Growth inhibition of human SF295 cells assessed as cell growth at 10^-6 M incubated for 48 hrs by sulforhodamine B assay; settings: SF-295, 48 h, read-out: Activity
HT-29 = assay: Growth inhibition of human HT-29 cells incubated for 48 hrs by sulforhodamine B assay; settings: HT-29, 48 h; summary of the method: as §2
[12] = Growth inhibition of human HL-60(TB) cells assessed as cell growth at 10^-8 M incubated for 48 hrs by sulforhodamine B assay; settings: HL-60, 48 h, read-out: Activity; summary of the method: as §4
[13] = read-out: LC50 (the source's name)
[14] = read-out: pLC50 (the source's name) (converted)

Fc1ccc(-c2nc(Nc3ccc(-c4nc5ccccc5[nH]4)cc3)nc(N3CCOCC3)n2)cc1
growth at 0.1 µM (ACHN [1]): 95% | growth at 0.01 µM (Malme-3M): 96% | growth at 100 µM [2]: -45% | growth at 1 µM (SK-MEL-2): 99% | GI50 (MCF7 [3]; read-out: GI50): 2590 nM | CC50 (MCF7 [3]; [13]): > 100 µM | TGI (MCF7 [3]; read-out: TGI): > 100000 nM | GI50 (MCF7 [3]; read-out: pGI50 (converted)): 2570 nM | CC50 (MCF7 [3]; [14]): > 100 µM | TGI (MCF7 [3]; read-out: pTGI (converted)): > 100000 nM | GI50 (SK-MEL-28; read-out: GI50): 1800 nM | CC50 (SK-MEL-28; [13]): > 100 µM | TGI (SK-MEL-28; read-out: TGI): 4.28 µM | GI50 (SK-MEL-28; read-out: pGI50 (converted)): 1780 nM | CC50 (SK-MEL-28; [14]): > 100 µM | TGI (SK-MEL-28; read-out: pTGI (converted)): 4.27 µM | growth at 0.1 µM (MCF7 [4]): 89% | growth at 0.01 µM [5]: 86% | growth at 10 µM (EKVX): 3% | growth at 100 µM (NCI-H460): -39% | GI50 (ACHN [6]; read-out: GI50): 2550 nM | CC50 (ACHN [6]; [13]): > 100 µM | TGI (ACHN [6]; read-out: TGI): > 100000 nM | GI50 (ACHN [6]; read-out: pGI50 (converted)): 2570 nM | CC50 (ACHN [6]; [14]): > 100 µM | TGI (ACHN [6]; read-out: pTGI (converted)): > 100000 nM | growth at 1 µM [7]: 81% | growth at 10 µM (MCF7 [8]): -44.3% | growth at 10 µM (NCI-H522): 11.9% | growth at 10 µM (786-0): -60% | growth at 100 µM [9]: -13% | GI50 ([10]; read-out: GI50): 1670 nM | CC50 [10, 13]: > 100 µM | TGI ([10]; read-out: TGI): 4.78 µM | GI50 ([10]; read-out: pGI50 (converted)): 1660 nM | CC50 [10, 14]: > 100 µM | TGI ([10]; read-out: pTGI (converted)): 4.79 µM | growth at 0.01 µM (A498): 100% | growth at 1 µM (K562): 101% | growth at 1 µM [11]: 72% | GI50 (HT-29; read-out: GI50): 2230 nM | CC50 (HT-29; [13]): > 100 µM | TGI (HT-29; read-out: TGI): 5.39 µM | GI50 (HT-29; read-out: pGI50 (converted)): 2240 nM | CC50 (HT-29; [14]): > 100 µM | TGI (HT-29; read-out: pTGI (converted)): 5.37 µM | growth at 0.01 µM [12]: 92%

c1ccc(-c2nc(Nc3ccc(-c4nc5ccccc5[nH]4)cc3)nc(N3CCOCC3)n2)cc1
growth at 0.1 µM (ACHN [1]): 92% | growth at 0.01 µM (Malme-3M): 106% | growth at 100 µM [2]: -75% | growth at 1 µM (SK-MEL-2): 106% | GI50 (MCF7 [3]; read-out: GI50): 877 nM | CC50 (MCF7 [3]; [13]): 8.56 µM | TGI (MCF7 [3]; read-out: TGI): 2850 nM | GI50 (MCF7 [3]; read-out: pGI50 (converted)): 871 nM | CC50 (MCF7 [3]; [14]): 8.51 µM | TGI (MCF7 [3]; read-out: pTGI (converted)): 2820 nM | GI50 (SK-MEL-28; read-out: GI50): 1560 nM | CC50 (SK-MEL-28; [13]): 6.12 µM | TGI (SK-MEL-28; read-out: TGI): 3.09 µM | GI50 (SK-MEL-28; read-out: pGI50 (converted)): 1550 nM | CC50 (SK-MEL-28; [14]): 6.17 µM | TGI (SK-MEL-28; read-out: pTGI (converted)): 3.09 µM | growth at 0.1 µM (MCF7 [4]): 92% | growth at 0.01 µM [5]: 79% | growth at 10 µM (EKVX): -70% | growth at 100 µM (NCI-H460): -78% | GI50 (ACHN [6]; read-out: GI50): 1250 nM | CC50 (ACHN [6]; [13]): 6.04 µM | TGI (ACHN [6]; read-out: TGI): 2740 nM | GI50 (ACHN [6]; read-out: pGI50 (converted)): 1260 nM | CC50 (ACHN [6]; [14]): 6.03 µM | TGI (ACHN [6]; read-out: pTGI (converted)): 2750 nM | growth at 1 µM [7]: -7% | growth at 10 µM (MCF7 [8]): -76.2% | growth at 10 µM (NCI-H522): -68.2% | growth at 10 µM (786-0): -88.9% | growth at 100 µM [9]: -49% | GI50 ([10]; read-out: GI50): 343 nM | TGI ([10]; read-out: TGI): 1.54 µM | GI50 ([10]; read-out: pGI50 (converted)): 347 nM | TGI ([10]; read-out: pTGI (converted)): 1.55 µM | growth at 0.01 µM (A498): 86% | growth at 1 µM (K562): -2% | growth at 1 µM [11]: 64% | GI50 (HT-29; read-out: GI50): 645 nM | CC50 (HT-29; [13]): 6.45 µM | TGI (HT-29; read-out: TGI): 2.19 µM | GI50 (HT-29; read-out: pGI50 (converted)): 646 nM | CC50 (HT-29; [14]): 6.46 µM | TGI (HT-29; read-out: pTGI (converted)): 2.19 µM | growth at 0.01 µM [12]: 73%
